Compound activity as filed in PubChem BioAssay.
In the library only some 9.2% were active in any assay of this set; here they are far more common.
HCT116 bCat-KO – beta-catenin-lacking colon tumor cell growth suppression; HCT116 beta-catenin knockout viability, CellTiter-Glo, 60 h; stronger effect = lower value; viability, % at 10 µM; hit rate 1.5% among 140,000; AID 818;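 active = viability at or under a set limit, the compound median less 4 SD, cut at about 6% in these data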
Autophagy mod – modulators of autophagy | MEF GFP-LC3 puncta imaging; test concentration mostly 10 µM | calls only at 10 µM (by protocol) | hit rate 0.98% among 190,000 | AID 463193;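 active = percentage of spot-positive cells more than 3 SD above its plate mean, without a fluorescence outlier flag or 80% toxicity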
Dynein transport – dynein cargo transport inhibition; 3617.4 mouse cells, GR-EGFP nuclear translocation imaging; test concentration mostly 20 µM; stimulated with dexamethasone, 1 µM; stronger effect = lower value; z-score, hits read low; hit rate 0.47% among 220,000;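 active = plate z-score of nuclear minus cytoplasmic receptor signal below a set negative limit, without overly bright fluorescence or cell loss, cut at about -3.5 in these data, passing the limit was not always enough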;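 also: z-score of nuclear minus cytoplasmic ring GR-EGFP intensity difference per well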
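Medium: Induction medium lacking tetracycline, stripped serum | Probe or stimulus: 1.0 µM final dexamethasone stimulus | Schedule: 48 h induction, then 1 h compound, then 30 min agonist, 37 °C | Signal: Automated 10x imaging of fixed Hoechst-stained cells | Evaluation: Per-cell GR-EGFP intensity, nucleus versus surrounding cytoplasmic ring, well-averaged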
HCT116 PTEN-null – PTEN-deleted cell growth suppression | HCT116 PTEN-null viability, CellTiter-Glo, 60 h; stronger effect = lower value | viability, % at 10 µM | hit rate 1.2% among 140,000;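 active = viability at or below a set limit, 4 SD under the median of all tested compounds, cut at about 3.7% in these data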;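 also: PTEN knockout HCT116 line with beta catenin targeted HCT116 as companion control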
Lmaj promast – inhibitors of Leishmania major promastigote growth; Leishmania major promastigotes, resazurin fluorescence viability; inhibition, % at 10 µM; hit rate 9% among 200,000; in the data active = inhibition above about 50%;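 also: promastigotes grown with compound for 44 hours at 28 °C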
Of the large screens only hits and unclear results are named; the others gave an inactive call.

Cc1ccc(O)c(C(=O)c2cnc3c(c2)c(C)nn3-c2ccccc2)c1	Lmaj promast 76.8
Cc1ccc2c(c1)Oc1ccc([N+](=O)[O-])cc1C(=O)N2	none (no result: HCT116 bCat-KO, HCT116 PTEN-null)
O=c1c2c(nc3cc(-c4ccc(F)cc4)[nH]n13)CCC2	none
CCCn1c(SCC(=O)c2ccc3c(c2)OCCO3)n[nH]c1=O	none (no result: HCT116 bCat-KO, HCT116 PTEN-null)
CN1/C(=C\C(=O)COC(=O)c2ccc([N+](=O)[O-])o2)C(C)(C)c2ccccc21	Lmaj promast 81 (no result: HCT116 bCat-KO, HCT116 PTEN-null)
COc1ccc(/C=C/CN2CCN(Cc3ccc(F)cc3)C(CCO)C2)cc1 (stereo not given)	Lmaj promast 68 (no result: HCT116 bCat-KO, HCT116 PTEN-null)
O=C(CSc1nnc2sc3ccccc3n12)NCc1ccc2c(c1)OCO2	none (no result: HCT116 bCat-KO, Autophagy mod, HCT116 PTEN-null, Lmaj promast)
CC(=O)Nc1ccc(S(=O)(=O)N2CC3(C)CC2CC(C)(C)C3)cc1 (stereo not given)	none (no result: HCT116 bCat-KO, HCT116 PTEN-null)
O=S(=O)(NCCSc1ccc(Cl)cc1)c1ccc(F)cc1	none
N#CCCN(C(=O)COC(=O)c1ccc(CNS(=O)(=O)c2ccc(F)c(Cl)c2)cc1)c1ccc(F)cc1	Lmaj promast 96.6
CC1CCCN(C(C(=O)NC2CCCCC2)c2cc3c(cc2[N+](=O)[O-])OCO3)C1 (stereo not given)	Lmaj promast 95
CCCCC1NC(=S)N(C2CCCCC2)C1=O (stereo not given)	none
O=C(CC12CC3CC(CC(Br)(C3)C1)C2)OCCN1CCCCC1	Autophagy mod active (no result: HCT116 bCat-KO, HCT116 PTEN-null)
Fc1ccc2[nH]c3c(N4CCc5ccccc5C4)ncnc3c2c1	none (no result: HCT116 bCat-KO, Autophagy mod, HCT116 PTEN-null, Lmaj promast)
O=Nc1ccc(NOC(=O)c2ccccc2Br)cc1	Lmaj promast 73
O=C(NCc1ccco1)c1ccc(N2CCCCC2)c([N+](=O)[O-])c1	Lmaj promast 63
Cc1cccc(S(=O)(=O)NCCC(=O)OC(C)C(=O)NC(=O)NC2CCCCC2)c1 (stereo not given)	none
Cc1ccc(OCc2nnc(SCC(=O)Nc3ccc4c(c3)OCCO4)n2Cc2ccco2)cc1	Lmaj promast 96
COc1cc(-c2nnc3sc(C4CCCCC4)nn23)cc(OC)c1OC	none
CC1(C)CC(CCNS(=O)(=O)c2ccccc2)(c2ccccc2)CCO1 (stereo not given)	Lmaj promast 99.6
C/C(=N\NC(=O)c1ccc(NS(=O)(=O)c2cccs2)cc1)c1ccc2c(c1)OCO2	Lmaj promast 74 (no result: HCT116 bCat-KO, HCT116 PTEN-null)
C[n+]1c(/C=C/c2ccc3c(c2)OCO3)ccc2ccccc21	Lmaj promast 77 (no result: HCT116 bCat-KO, HCT116 PTEN-null)
CN(C)CCCN1c2ccccc2Sc2ccc(C(F)(F)F)cc21	none
O=C(NC(=S)N(CCCCO)C1CCCCC1)c1sc2ccccc2c1Cl	Lmaj promast 92
Cc1cc(=O)[nH]c(SCC(=O)N2CCN(S(=O)(=O)c3ccccc3)C2)n1	none (no result: HCT116 bCat-KO, HCT116 PTEN-null)
CCOC(=O)c1ccc(NC(=O)Cn2nnc(-c3ccccc3F)n2)cc1	Lmaj promast 61
CC(C)Cc1cc(CN2CCC(CO)(Cc3cccc(C(F)(F)F)c3)CC2)[nH]n1	Lmaj promast 85 (no result: HCT116 bCat-KO, HCT116 PTEN-null)
c1ccc(-c2oc3ncnc(NCCCN4CCOCC4)c3c2-c2ccccc2)cc1	Lmaj promast 100
COC(=O)[C@H](CCSC)NC(=O)Nc1ccc(OC)cc1OC	none
Cc1ccc2nc(-c3ccccc3)cc(C(=O)N3CCc4ccccc4C3)c2c1	none
CCNC(=S)N=Nc1c(O)[nH]c2ccc(C(C)C)cc12	Lmaj promast 77.6
O=S(=O)(c1ccc(Oc2ccc(Br)cc2)cc1)N1CCOCC1	none
CCNC(=S)N=Nc1c(O)n(Cc2ccc(Cl)cc2)c2ccccc12	none
OC(COC(c1ccccc1)c1ccccc1)CN1CCN(c2ccccn2)CC1 (stereo not given)	none
O=C1C2C(C(=O)N1/N=C/c1cc(Br)cc([N+](=O)[O-])c1O)C1C=CC2C12CC2 (stereo not given)	none
Fc1ccc(/C=N/Nc2nc3ccccc3[nH]2)cc1F	Lmaj promast 90 (no result: HCT116 bCat-KO, HCT116 PTEN-null)
CCN1CCCC1CNS(=O)(=O)c1ccc(C(=O)Nc2ccccc2)cc1 (stereo not given)	none
O=C(NC1CCCC1)c1ccc([N+](=O)[O-])s1	Lmaj promast 98 (no result: HCT116 bCat-KO, HCT116 PTEN-null)
N#Cc1c(-c2ccc(Cl)cc2)c(C#N)c(=O)n(N)c1N	none
COc1cc(OC)c(-c2nn3c(C4CCCCC4)nnc3s2)cc1OC	Lmaj promast 56
COC(=O)c1cc(C(=O)OC)n(Cc2ccc(F)cc2)c1C	none (no result: HCT116 bCat-KO, HCT116 PTEN-null)
Cc1ccc(OCCCCNC2CCCCC2)c(C)c1	Lmaj promast 94 (no result: HCT116 bCat-KO, HCT116 PTEN-null)
CCCN1C(=O)c2cccc3c(N4CCCCC4)ccc(c23)C1=O	Autophagy mod active, Lmaj promast 73
Fc1ccc(OCc2nc3ccccc3s2)cc1	none (no result: HCT116 bCat-KO, HCT116 PTEN-null)
CC1CCCN(c2nc3ccccc3nc2C(C#N)C(=O)OC2CCCCC2)C1 (stereo not given)	Lmaj promast 61
CC1CC1C(=O)Nc1ccc(-c2ccccc2)cc1 (stereo not given)	Lmaj promast 51
CCOc1ccc(C2c3c(oc4ccccc4c3=O)C(=O)N2c2ccc(C)cn2)cc1OC (stereo not given)	Lmaj promast 80
COc1ccccc1C(=O)Nc1ccc(C)cc1C(=O)c1ccccc1	none
CC(C)CN(CC(C)C)S(=O)(=O)N1CCC(C(=O)NCc2ccc3c(c2)OCO3)CC1	none (no result: HCT116 bCat-KO, HCT116 PTEN-null)
Cc1ccccc1CSc1ccc2nnc(-c3ccccn3)n2n1	none (no result: HCT116 bCat-KO, HCT116 PTEN-null)
O=c1[nH]c(-c2ccccc2)nnc1-c1ccccc1	none (no result: HCT116 bCat-KO, Autophagy mod, HCT116 PTEN-null, Lmaj promast)
CCOC(=O)C1=C(C)NC(C)=C(C(=O)OCC)C1c1cccs1	none
CS(=O)(=O)Nc1ccc(C(=O)Nc2ccc(S(=O)(=O)N3CCCC3)cc2)cc1	none (no result: HCT116 bCat-KO, HCT116 PTEN-null)
FC(F)(F)C(Oc1nc(NC2CCCCC2)nc(N2CCOCC2)n1)C(F)(F)F	Lmaj promast 81.2
Cc1ccccc1OCC(=O)NCC(=O)N/N=C/c1cccc([N+](=O)[O-])c1	none (no result: HCT116 bCat-KO, HCT116 PTEN-null)
c1ccc(-n2ncc3c(NCc4cccnc4)ncnc32)cc1	Lmaj promast 61
CCN(CC)CCNC(=O)c1cccc(NC(=O)C(=O)c2cc(Br)ccc2NC(C)=O)c1	Autophagy mod active (no result: HCT116 bCat-KO, HCT116 PTEN-null)
CCOCCCNc1nc2c(C)cccn2c(=O)c1/C=C1\SC(=S)N(C(C)CC)C1=O (stereo not given)	none (no result: HCT116 bCat-KO, Autophagy mod, HCT116 PTEN-null, Lmaj promast)
CCOC(=O)N1CCN(S(=O)(=O)c2ccc(C(=O)Nc3nnc(CC)o3)cc2)CC1	Lmaj promast 59.0
COc1cc(CNc2ccc(C(=O)O)cc2)cc(Br)c1OCC(=O)NC(C)(C)C	none
CCn1c(N2CCN(S(=O)(=O)c3ccccc3C(F)(F)F)CC2)nc2ccccc21	Lmaj promast 73.9
CCOc1ccc(Oc2ccc(NC(=O)[C@@H](NC(N)=O)[C@@H](C)CC)cc2)cc1	none (no result: HCT116 bCat-KO, Autophagy mod, HCT116 PTEN-null, Lmaj promast)
O=C(Nc1ccccc1)C1CCCN1/C=C/C(=O)C(F)(F)F (stereo not given)	none (no result: HCT116 bCat-KO, HCT116 PTEN-null)
N#CC1=C2SCC(O)(c3ccccc3)N2C(=O)CC1c1ccccc1 (stereo not given)	Autophagy mod active, Lmaj promast 92
CCOC(=O)NC(=O)COC(=O)c1ccc(Sc2ncn[nH]2)c([N+](=O)[O-])c1	none (no result: HCT116 bCat-KO, HCT116 PTEN-null)
CCN(C(=O)CSc1nc2cc(C(F)(F)F)ccc2n1Cc1ccccc1)C1CCS(=O)(=O)C1 (stereo not given)	Lmaj promast 98
N#CC1(C#N)C(c2ccccc2)OC23CCCCCC2C1(C#N)C(=N)O3 (stereo not given)	none
O=C(Oc1ccc2ccccc2c1Br)N1CCCCCC1	none
